According to ChEMBL document CHEMBL2331394, “Neuroprotective effects of mercaptoethylleonurine and mercaptoethylguanidine analogs on hydrogen peroxide-induced apoptosis in human neuronal SH-SY5Y cells” (Bioorg Med Chem Lett, 2013):
The source made the active and inactive calls. The rule behind the calls is not given here.

How the values were obtained:
[1] = Neuroprotective activity in human SH-SY5Y cells assessed as reduction of H2O2-induced apoptosis at 5 uM after 24 hrs by MTT assay relative to control; format: functional, cell-based; design: scale not given: the % may be the effect or the level left
[2] = Neuroprotective activity in human SH-SY5Y cells assessed as reduction of H2O2-induced apoptosis at 25 uM after 24 hrs by MTT assay relative to control; format: functional, cell-based; design: scale not given: the % may be the effect or the level left
[3] = Neuroprotective activity in human SH-SY5Y cells assessed as reduction of H2O2-induced apoptosis at 50 uM after 24 hrs by MTT assay relative to control; format: functional, cell-based; design: scale not given: the % may be the effect or the level left
[4] = Cytotoxicity against human SH-SY5Y cells at 5 to 100 uM by MTT assay; format: cell-based
[5] = Neuroprotective activity in human SH-SY5Y cells assessed as reduction of H2O2-induced apoptosis at 5 mM after 24 hrs by MTT assay relative to N-acetyl-cysteine; format: functional, cell-based; design: scale not given: the % may be the effect or the level left
SH-SY5Y [6] = experiment: Inhibition of H2O2-induced ERK phosphorylation in human SH-SY5Y cells at 50 uM incubated for 4 hrs prior to H2O2 induction measured after 12 hrs by Western blotting analysis; format: cell-based
How it was run: (§1)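 SH-SY5Y cells pretreated 4 h with 50 µM test agent, then stimulated with 100 µM H2O2 for the indicated periods before harvest. Phosphorylated Akt, JNK, ERK and p38 detected by Western blot, normalised to the corresponding total protein as loading control.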

[7] = target: MAP kinase p38 (Homo sapiens) (UniProt O15264+Q15759+Q16539+P53778); experiment: Inhibition of H2O2-induced p38 phosphorylation in human SH-SY5Y cells at 50 uM incubated for 4 hrs prior to H2O2 induction measured after 12 hrs by Western blotting analysis; format: cell-based; how it was run: as §1
[8] = target: c-Jun N-terminal kinase, JNK (Homo sapiens) (UniProt P45983+P53779+P45984); experiment: Inhibition of H2O2-induced JNK phosphorylation in human SH-SY5Y cells at 50 uM incubated for 4 hrs prior to H2O2 induction measured after 12 hrs by Western blotting analysis; format: cell-based; how it was run: as §1
SH-SY5Y [9] = experiment: Inhibition of H2O2-induced AKT phosphorylation in human SH-SY5Y cells at 50 uM incubated for 4 hrs prior to H2O2 induction measured after 12 hrs by Western blotting analysis; format: cell-based; how it was run: as §1
[10] = Neuroprotective activity in H2O2-stimulated human SH-SY5Y cells assessed as upregulation of Bax expression incubated for 4 hrs prior to H2O2 challenge measured after 12 hrs by Western blotting analysis; format: functional, cell-based; conditions: in the assay text read “downregulation of Bax expression” for “upregulation of Bax expression”
How it was run: (§2)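 SH-SY5Y cells pretreated 4 h with test agent (5, 25, 50 µM) or NAC (5 mM), then exposed to 100 µM H2O2 for 12 h. Bcl-2 and Bax quantified by Western blot densitometry against GAPDH. Mean ± SEM of at least three independent experiments, each in duplicate.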

[11] = Neuroprotective activity in H2O2-stimulated human SH-SY5Y cells assessed as downregulation of Bcl2 expression incubated for 4 hrs prior to H2O2 challenge measured after 12 hrs by Western blotting analysis; format: functional, cell-based; conditions: in the assay text read “upregulation of Bcl2 expression” for “downregulation of Bcl2 expression”; how it was run: as §2
[12] = Neuroprotective activity in H2O2-stimulated human SH-SY5Y cells assessed as upregulation of Bax expression at 5 mM incubated for 4 hrs prior to H2O2 challenge measured after 12 hrs by Western blotting analysis; format: functional, cell-based; conditions: in the assay text read “downregulation of Bax expression” for “upregulation of Bax expression”; how it was run: as §2
[13] = Neuroprotective activity in H2O2-stimulated human SH-SY5Y cells assessed as downregulation of Bcl2 expression at 5 mM incubated for 4 hrs prior to H2O2 challenge measured after 12 hrs by Western blotting analysis; format: functional, cell-based; conditions: in the assay text read “upregulation of Bcl2 expression” for “downregulation of Bcl2 expression”; how it was run: as §2

Work on N=C(NCCS)NCCCCO yielded an Activity [1] of 68%, an Activity [2] of 63.5% and an Activity [3] of 70.2%. For the same compound, the Activity [4] was “Non-toxic” and the Activity [5] was 82.4%.
Work on COc1cc(C(=O)OC2CCC(NC(=N)NCCS)CC2)cc(OC)c1O (configuration not stated) yielded an Activity [1] of 76.4%, an Activity [2] of 67.2% and an Activity [3] of 65.9%. For the same compound, the Activity [4] was “Non-toxic” and the Activity [5] was 88.8%.
N=C(NCCN)NCCS gave an Activity [1] of 66.3%, an Activity [2] of 75.4% and an Activity [3] of 79.2%. For the same compound, the Activity [4] was “Non-toxic” and the Activity [5] was 76.4%.
N=C(NCCS)NC1CCC(O)CC1 (configuration not stated) showed an Activity [1] of 31.6%, an Activity [2] of 38.6% and an Activity [3] of 30.4%. The Activity [4] was “Non-toxic” and the Activity [5] was 82.4%.
Work on N=C(NCCS)NCCCO yielded an Activity [1] of 67.2%, an Activity [2] of 81% and an Activity [3] of 82.1%. The Activity [4] was “Non-toxic” and the Activity [5] was 76.4%.
Compound CC(CO)NC(=N)NCCS (configuration not stated) has an Activity [1] of 59.9%, an Activity [2] of 67.2% and an Activity [3] of 80%. For the same compound, the Activity [4] was “Non-toxic” and the Activity [5] was 88.8%.
CCC(O)CNC(=N)NCCS (configuration not stated) gave an Activity [1] of 75.8%, an Activity [2] of 77.1% and an Activity [3] of 71.1%. For the same compound, the Activity [4] was “Non-toxic” and the Activity [5] was 88.8%.
N=C(NCCS)NCCCCCCO gave an Activity [1] of 72.4%, an Activity [2] of 55.5% and an Activity [3] of 52.9%. The Activity [4] was “Non-toxic” and the Activity [5] was 82.4%.
In the case of COc1cc(C(=O)OCCCCNC(=N)N)cc(OC)c1O, the Activity [1] is reported as 76.7%, the Activity [2] is reported as 38.5% and the Activity [3] is reported as 46%. The Activity [5] was 82.4%.
Work on N=C(NCCS)NCCCCCO yielded an Activity [1] of 60%, an Activity [2] of 80.6% and an Activity [3] of 82.8%. The Activity [4] was “Non-toxic” and the Activity [5] was 76.4%.
Compound COc1cc(C(=O)OCCCCCNC(=N)NCCS)cc(OC)c1O has an Activity [1] of 53.9%, an Activity [2] of 59.9% and an Activity [3] of 65.9%. For the same compound, the Activity [4] was “Non-toxic” and the Activity [5] was 76.4%.
In the case of N=C(NCCS)NCCCN, the inhibition (SH-SY5Y [6]) is reported as “inactive”, the inhibition [7] is reported as “inactive” and the inhibition [8] is reported as “Active”. For the same compound, the inhibition (SH-SY5Y [9]) was “Active”, the Activity [10] was “Dose-dependent effect” and the Activity [11] was “Dose-dependent effect”. For the same compound, the Activity [1] was 77.3%, the Activity [2] was 84.3% and the Activity [3] was 96.5%. For the same compound, the Activity [4] was “Non-toxic” and the Activity [5] was 82.4%.
COc1cc(C(=O)OCCCCNC(=N)NCCS)cc(OC)c1OC gave an Activity [1] of 32.5%, an Activity [2] of 49.4% and an Activity [3] of 49.1%. For the same compound, the Activity [4] was “Non-toxic” and the Activity [5] was 82.4%.
In the case of CC(=O)N[C@@H](CS)C(=O)O, the Activity [12] is reported as “Active” and the Activity [13] is reported as “Active”.
COc1ccc(C(=O)OCCCCNC(=N)NCCS)cc1 showed an Activity [1] of 42.4%, an Activity [2] of 37.5% and an Activity [3] of 48.6%. The Activity [4] was “Non-toxic” and the Activity [5] was 82.4%.
COc1cc(C(=O)OCCCCCCNC(=N)NCCS)cc(OC)c1O gave an Activity [1] of 78.5%, an Activity [2] of 80.6% and an Activity [3] of 73.8%. The Activity [4] was “Non-toxic” and the Activity [5] was 88.8%.
In the case of COc1cc(C(=O)OCCCNC(=N)NCCS)cc(OC)c1O, the Activity [1] is reported as 78.8%, the Activity [2] is reported as 83.3% and the Activity [3] is reported as 93.3%. The Activity [4] was “Non-toxic” and the Activity [5] was 76.4%.
With COc1cc(C(=O)OCCCCNC(=N)NCCS)cc(OC)c1O the Activity [1] was 60.7%, the Activity [2] was 66.4% and the Activity [3] was 60.4%. The Activity [4] was “Non-toxic” and the Activity [5] was 88.8%.
Work on COc1cc(OC)cc(C(=O)OCCCCNC(=N)NCCS)c1 yielded an Activity [1] of 62.1%, an Activity [2] of 63.5% and an Activity [3] of 66.1%. For the same compound, the Activity [4] was “Non-toxic” and the Activity [5] was 88.8%.
In the case of CC(O)CNC(=N)NCCS (configuration not stated), the Activity [1] is reported as 77.1%, the Activity [2] is reported as 67.3% and the Activity [3] is reported as 65.5%. The Activity [4] was “Non-toxic” and the Activity [5] was 88.8%.
With N=C(NCCO)NCCS the Activity [1] was 56.4%, the Activity [2] was 59.6% and the Activity [3] was 65.1%. For the same compound, the Activity [4] was “Non-toxic” and the Activity [5] was 76.4%.
